Reference: ChEMBL document CHEMBL2396638, “Structure-activity relationship studies and sleep-promoting activity of novel 1-chloro-5,6,7,8-tetrahydroimidazo[1,5-a]pyrazine derivatives as dual orexin receptor antagonists. Part 2” (Bioorg Med Chem Lett, 2013)

How the values were obtained:
[1] = target: T1, Orexin/Hypocretin receptor type 1 (Homo sapiens, UniProt O43613); test: Antagonist activity at human OX1R expressed in CHO cells assessed as inhibition of calcium mobilization by FLIPR assay; assay type: functional, cell-based
T1 sequence (O43613 whole entry): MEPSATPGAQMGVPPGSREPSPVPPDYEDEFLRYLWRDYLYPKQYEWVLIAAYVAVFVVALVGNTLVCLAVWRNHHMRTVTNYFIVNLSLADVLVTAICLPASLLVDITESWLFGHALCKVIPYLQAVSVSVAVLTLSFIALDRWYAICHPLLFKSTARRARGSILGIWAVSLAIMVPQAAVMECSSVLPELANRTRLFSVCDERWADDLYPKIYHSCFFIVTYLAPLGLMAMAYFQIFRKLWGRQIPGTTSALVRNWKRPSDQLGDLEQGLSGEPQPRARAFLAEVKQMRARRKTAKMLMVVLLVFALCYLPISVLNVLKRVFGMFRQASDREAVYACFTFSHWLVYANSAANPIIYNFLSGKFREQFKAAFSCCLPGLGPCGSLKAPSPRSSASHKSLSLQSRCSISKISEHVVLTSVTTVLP

[2] = Ratio of drug level from brain to plasma in Wistar rat at 100 mg/kg, po after 3 hrs; assay type: ADME, organism-based; parameters: dose 100 mg/kg, route oral; details: read-out: BPR
Summary of the method: (§1)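 Male Wistar rats on 12 h light/dark cycle dosed orally at 100 mg/kg in PEG-400. Plasma and brain collected from the same animal at 3 h (±5 min). Blood drawn from caudal vena cava into EDTA and centrifuged for plasma. Brain taken after cardiac perfusion with 0.9% NaCl and homogenized in one volume cold phosphate buffer pH 7.4.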

[3] = Plasma concentration in Wistar rat at 100 mg/kg, po after 3 hrs; assay type: ADME, organism-based; parameters: dose 100 mg/kg, route oral; summary of the method: as §1
[4] = Drug uptake in Wistar rat brain at 100 mg/kg, po after 3 hrs; assay type: ADME, organism-based; parameters: dose 100 mg/kg, route oral; details: read-out: Drug uptake; summary of the method: as §1
Orexin receptor type 2 = target: T2, Orexin receptor type 2 (Homo sapiens, UniProt O43614); test: Antagonist activity at human OX2R expressed in CHO cells assessed as inhibition of calcium mobilization by FLIPR assay; assay type: functional, cell-based
T2 sequence (O43614 whole entry): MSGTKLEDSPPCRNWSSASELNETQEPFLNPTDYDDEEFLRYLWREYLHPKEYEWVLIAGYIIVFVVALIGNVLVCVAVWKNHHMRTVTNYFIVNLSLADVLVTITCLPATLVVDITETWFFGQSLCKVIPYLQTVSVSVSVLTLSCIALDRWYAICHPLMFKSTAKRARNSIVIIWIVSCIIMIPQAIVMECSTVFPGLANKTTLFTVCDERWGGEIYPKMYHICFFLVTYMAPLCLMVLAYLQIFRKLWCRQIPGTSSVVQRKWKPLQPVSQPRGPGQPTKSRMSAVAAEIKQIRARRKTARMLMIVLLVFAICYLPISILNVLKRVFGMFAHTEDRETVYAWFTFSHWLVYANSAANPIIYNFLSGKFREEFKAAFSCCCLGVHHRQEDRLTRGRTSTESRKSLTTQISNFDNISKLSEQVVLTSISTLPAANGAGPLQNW
Summary of the method: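 CHO cells stably expressing human OX2R, loaded with fluo-3 AM calcium dye at 37 °C in 5% CO2, then washed. Antagonist added at varying concentrations before an approximate EC80 of orexin A. Ca2+ mobilization read by FLIPR; IC50 taken as concentration inhibiting 50% of the orexin A-induced calcium response.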

Rattus norvegicus [5] = test: Sleep-promoting activity in Wistar rat electroencephalographic model assessed as increase in time spent in rapid eye movement sleep at 100 mg/kg, po measured over 12 hrs relative to vehicle-treated control; assay type: functional
Summary of the method: (§2)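 Freely moving adult male Wistar rats carrying radiotelemetric implants recording EEG, EMG and locomotor activity in the home cage. Oral dose of 100 mg/kg in 100% PEG-400 given at the start of the dark phase. Crossover design with 12 or 16 rats per group and at least 4-day washout. Read-outs over the 12 h night versus vehicle; means ± SEM, paired t-test.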

Rattus norvegicus [6] = test: Sleep-promoting activity in Wistar rat electroencephalographic model assessed as time spent in non-rapid eye movement sleep at 100 mg/kg, po measured over 12 hrs relative to total sleep time (reference value: 85.4 to 87.3%); assay type: functional; summary of the method: as §2
Rattus norvegicus [7] = test: Sleep-promoting activity in Wistar rat electroencephalographic model assessed as time spent in rapid eye movement sleep at 100 mg/kg, po measured over 12 hrs relative to total sleep time (reference value: 12.7 to 14.6%); assay type: functional; summary of the method: as §2
Rattus norvegicus [8] = test: Sleep-promoting activity in Wistar rat electroencephalographic model assessed as increase in time spent in non-rapid eye movement sleep at 100 mg/kg, po measured over 12 hrs relative to vehicle-treated control; assay type: functional; summary of the method: as §2
Rattus norvegicus [9] = test: Sleep-promoting activity in Wistar rat electroencephalographic model assessed as reduction of time spent in active wake at 100 mg/kg, po measured over 12 hrs relative to vehicle-treated control; assay type: functional; parameters: scale not given: the % may be the effect or the level left; summary of the method: as §2
Rattus norvegicus [10] = test: Sleep-promoting activity in Wistar rat electroencephalographic model assessed as decrease in home cage activity at 100 mg/kg, po measured over 12 hrs relative to vehicle-treated control; assay type: functional; parameters: scale not given: the % may be the effect or the level left; summary of the method: as §2
MDR1 (human) [11] = test: Efflux ratio of apparent permeability […] to apical side in MDCK cells expressing human MDR1; assay type: ADME, cell-based, Canis lupus familiaris; details: dog
MDR1 (human) [12] = test: Apparent permeability across basolateral to apical side in MDCK cells expressing human MDR1; assay type: ADME, cell-based, Canis lupus familiaris; details: dog
MDR1 (human) [13] = test: Apparent permeability across apical to basolateral side in MDCK cells expressing human MDR1; assay type: ADME, cell-based, Canis lupus familiaris; details: dog

CNC(=O)[C@@H](c1ccccc1)N1CCn2c(C3CC3)nc(Cl)c2[C@@H]1CCc1ccc(C(F)(F)F)cc1
IC50 [1]: 30 nM

CCc1nc(Cl)c2n1CCN([C@@H](C(=O)NC)c1ccccc1)[C@H]2CCc1ccc(C(F)(F)F)c(F)c1F
Kp at 3 h [2]: 0.1 | concentration at 3 h [3]: 6770 nM | concentration at 3 h [4]: 695 nM | IC50 (Orexin receptor type 2): 14 nM | IC50 [1]: 17 nM

CCc1nc(Cl)c2n1CCN([C@@H](C(=O)NC)c1ccccc1)[C@H]2CCc1cc(F)c(C(F)(F)F)cc1F
IC50 (Orexin receptor type 2): 17 nM | IC50 [1]: 32 nM

CCc1nc(Cl)c2n1CCN([C@@H](C(=O)NC)c1ccccc1)[C@H]2CCc1cc(F)c(C(F)(F)F)c(F)c1
IC50 (Orexin receptor type 2): 8 nM | IC50 [1]: 16 nM

CCc1nc(Cl)c2n1CCN([C@@H](C(=O)NC)c1ccccc1)[C@H]2CCc1ccc(F)c(F)c1F
Kp at 3 h [2]: 0.05 | concentration at 3 h [3]: 387 nM | concentration at 3 h [4]: 18 nM | IC50 (Orexin receptor type 2): 5 nM | IC50 [1]: 30 nM

CCc1nc(Cl)c2n1CCN([C@@H](C(=O)NC)c1ccccc1)[C@H]2CCc1ccc(F)c(C(F)(F)F)c1
IC50 (Orexin receptor type 2): 16 nM | IC50 [1]: 378 nM

CCc1nc(Cl)c2n1CCN([C@@H](C(=O)NC)c1ccccc1)[C@H]2CCc1cccc(C(F)(F)F)c1F
Kp at 3 h [2]: 0.07 | concentration at 3 h [3]: 1860 nM | concentration at 3 h [4]: 136 nM | IC50 (Orexin receptor type 2): 9 nM | IC50 [1]: 16 nM

CNC(=O)[C@@H](c1ccccc1)N1CCn2c(C3CC3)nc(Cl)c2[C@@H]1CCc1ccc(C(F)(F)F)c(F)c1
Kp at 3 h [2]: 0.07 | concentration at 3 h [3]: 6800 nM | concentration at 3 h [4]: 450 nM | IC50 (Orexin receptor type 2): 10 nM | IC50 [1]: 53 nM

CNC(=O)[C@@H](c1ccccc1)N1CCn2c(C3CC3)nc(Cl)c2[C@@H]1CCc1ccc(C(F)(F)F)cc1F
Kp at 3 h [2]: 0.05 | concentration at 3 h [3]: 6760 nM | concentration at 3 h [4]: 338 nM | IC50 (Orexin receptor type 2): 26 nM | IC50 [1]: 94 nM

CNC(=O)[C@@H](c1ccccc1)N1CCn2c(C3CC3)nc(Cl)c2[C@@H]1CCc1ccc(OC(F)F)c(F)c1
IC50 (Orexin receptor type 2): 2 nM | IC50 [1]: 170 nM

CCc1nc(Cl)c2n1CCN([C@@H](C(=O)NC)c1ccccc1)[C@H]2CCc1cccc(C(F)(F)F)c1
IC50 (Orexin receptor type 2): 10 nM | IC50 [1]: 72 nM

CCc1nc(Cl)c2n1CCN([C@@H](C(=O)NC)c1ccccc1)[C@H]2COc1ccc(C(F)(F)F)cc1
IC50 (Orexin receptor type 2): 9 nM | IC50 [1]: 431 nM

CCc1nc(Cl)c2n1CCN([C@@H](C(=O)NC)c1ccccc1)[C@H]2COc1cccc(C(F)(F)F)c1
IC50 (Orexin receptor type 2): 4 nM | IC50 [1]: 312 nM

CCc1nc(Cl)c2n1CCN([C@@H](C(=O)NC)c1ccccc1)[C@H]2CCc1ccc(C#N)cc1
IC50 (Orexin receptor type 2): 16 nM | IC50 [1]: 3900 nM

CCc1nc(Cl)c2n1CCN([C@@H](C(=O)NC)c1ccccc1)[C@H]2CCc1ccc(OC(F)F)cc1
IC50 (Orexin receptor type 2): 1 nM | IC50 [1]: 74 nM

CCc1nc(Cl)c2n1CCN([C@@H](C(=O)NC)c1ccccc1)[C@H]2CCc1ccc(OC(F)(F)F)cc1
IC50 (Orexin receptor type 2): 18 nM | IC50 [1]: 203 nM

CCc1nc(Cl)c2n1CCN([C@@H](C(=O)NC)c1ccccc1)[C@H]2CCc1ccc(C(F)(F)F)c(F)c1
Activity (Rattus norvegicus [5]): 9% | Activity (Rattus norvegicus [6]): 86.2% | Activity (Rattus norvegicus [7]): 13.8% | Activity (Rattus norvegicus [8]): 16% | Activity (Rattus norvegicus [9]): 13% | Activity (Rattus norvegicus [10]): 36% | efflux ratio (MDR1 (human) [11]): 35 | Papp B→A (MDR1 (human) [12]): 68.8 ×10⁻⁶ cm/s | Papp A→B (MDR1 (human) [13]): 1.98 ×10⁻⁶ cm/s | Kp at 3 h [2]: 0.12 | concentration at 3 h [3]: 9820 nM | concentration at 3 h [4]: 1220 nM | IC50 (Orexin receptor type 2): 7 nM | IC50 [1]: 18 nM

CCc1nc(Cl)c2n1CCN([C@@H](C(=O)NC)c1ccccc1)[C@@H]2CCc1ccc(C(F)(F)F)c(F)c1
IC50 (Orexin receptor type 2): 227 nM | IC50 [1]: 547 nM

CCc1nc(Cl)c2n1CCN([C@@H](C(=O)NC)c1ccccc1)[C@H]2CCc1ccc(C(F)(F)F)c(Cl)c1
Kp at 3 h [2]: 0.08 | concentration at 3 h [3]: 1600 nM | concentration at 3 h [4]: 128 nM | IC50 (Orexin receptor type 2): 18 nM | IC50 [1]: 20 nM

CCc1nc(Cl)c2n1CCN([C@@H](C(=O)NC)c1ccccc1)[C@H]2CCc1ccc(C(F)(F)F)cc1F
Kp at 3 h [2]: 0.06 | concentration at 3 h [3]: 6420 nM | concentration at 3 h [4]: 363 nM | IC50 (Orexin receptor type 2): 12 nM | IC50 [1]: 45 nM

CNC(=O)[C@@H](c1ccccc1)N1CCc2cc(OC)c(OC)cc2[C@@H]1CCc1ccc(C(F)(F)F)cc1 [ALMOREXANT]
Activity (Rattus norvegicus [5]): 38% | Activity (Rattus norvegicus [6]): 85.8% | Activity (Rattus norvegicus [7]): 14.2% | Activity (Rattus norvegicus [8]): 20% | Activity (Rattus norvegicus [9]): 20% | Activity (Rattus norvegicus [10]): 43%
